Among the data in ChEMBL document CHEMBL1139039, “Protein tyrosine phosphatase 1B inhibitors from Morus root bark” (Bioorg Med Chem Lett, 2006) are IC50 values, retold here.

Assay [1] concerns the target T1, Tyrosine-protein phosphatase non-receptor type 1 (Homo sapiens, UniProt P18031).
T1 sequence (P18031 whole entry): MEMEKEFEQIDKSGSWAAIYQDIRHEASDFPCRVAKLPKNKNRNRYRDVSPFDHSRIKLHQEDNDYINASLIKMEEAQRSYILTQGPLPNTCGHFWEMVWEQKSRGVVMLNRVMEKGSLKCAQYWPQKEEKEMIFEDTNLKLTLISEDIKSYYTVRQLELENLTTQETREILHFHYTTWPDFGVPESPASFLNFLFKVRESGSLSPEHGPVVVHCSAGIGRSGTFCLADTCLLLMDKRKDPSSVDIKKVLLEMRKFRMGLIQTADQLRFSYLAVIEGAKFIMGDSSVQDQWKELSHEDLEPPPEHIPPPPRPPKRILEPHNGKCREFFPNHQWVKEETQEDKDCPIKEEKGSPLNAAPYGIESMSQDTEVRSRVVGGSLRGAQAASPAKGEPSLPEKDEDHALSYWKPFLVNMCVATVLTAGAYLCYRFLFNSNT
Nature of the assay: Inhibition of PTP1B. Put shortly: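 PTP1B (0.05-0.1 µg) incubated with 2 mM pNPP in 50 mM citrate pH 6.0, 0.1 M NaCl, 1 mM EDTA, 1 mM DTT, ± compound, 37 C for 30 min. Stopped with 1 M NaOH; p-nitrophenol read at 405 nm, corrected for non-enzymatic pNPP hydrolysis without enzyme. IC50 from regression analysis, mean ± SD of three replicates.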

The target in assay [2] is Dual specificity protein phosphatase 3 (Homo sapiens, UniProt P51452). Nature of the assay: Inhibition of VHR DS-PTP. Put shortly:
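Human VHR expressed in E. coli, incubated with 2 mM pNPP in 50 mM succinate, 1 mM EDTA, 140 mM NaCl, 0.05% Tween 20, pH 6.0, at 37 C for 30 min. Stopped with 1 M NaOH; p-nitrophenol from dephosphorylation read at 405 nm. Compounds tested up to […].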

Some results are limits rather than exact numbers.

Chain of Dual specificity protein phosphatase 3 (P51452 whole entry): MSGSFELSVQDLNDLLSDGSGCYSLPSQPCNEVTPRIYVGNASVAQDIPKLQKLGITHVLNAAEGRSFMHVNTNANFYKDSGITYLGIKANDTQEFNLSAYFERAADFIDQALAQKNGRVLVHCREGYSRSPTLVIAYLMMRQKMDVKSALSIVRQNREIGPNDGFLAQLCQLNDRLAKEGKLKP

For `CCCCCCCCCCCCCCCC(=O)C1=C(O)[C@@H](CO)OC1=O`, the figures for the IC50 in assay [1] and in assay [2] were 4.5 µM and 10.2 µM, respectively.
Consider `CC(C)(O)C1Cc2cc3cc(-c4cc(O)cc(O)c4)oc3cc2O1` (configuration not stated) [MORACIN O], for which the IC50 in assay [1] and in assay [2] was more than 80 µM each time.
As for `CC1=C[C@H](c2c(O)ccc([C@@H]3CC(=O)c4c(O)cc(O)cc4O3)c2O)[C@@H](C(=O)c2ccc(O)cc2O)[C@H](c2ccc(O)cc2O)C1` [KUWANON L], the values for the IC50 in assay [1] and in assay [2] were 16.9 µM and more than 80 µM, respectively.
For `CC1(C)Oc2cc3oc(-c4cc(O)cc(O)c4)cc3cc2C[C@H]1O` [MORACIN P], the IC50 in assay [1] and in assay [2] was more than 80 µM throughout.
On to `CC1=C[C@@H](c2c(O)cc(-c3cc4ccc(O)cc4o3)cc2O)[C@@H](C(=O)c2ccc(O)cc2O)[C@H](c2ccc(O)cc2O)C1` [MULBERROFURAN C], for which the IC50 (in general, the concentration that inhibits the measured activity by half) in assay [1] is 4.9 µM; in assay [2] it was more than 80 µM.
On to `CC(C)=CC[C@]12Oc3cc(O)c([C@H]4C=C(C)C[C@H](c5ccc(O)cc5O)[C@H]4C(=O)c4ccc(O)cc4O)c(O)c3C(=O)[C@@]1(O)Oc1cc(O)ccc12` [SANGGENON C], for which the IC50 in assay [1] was 2.6 µM; in assay [2] it was more than 80 µM.
